17 compounds from ChEMBL document CHEMBL2429733, “Meroterpenoids with diverse ring systems from the sponge-associated fungus Alternaria sp. JJY-32” (J Nat Prod, 2013) can be followed below.

Assay [1] can be described thus: Inhibition of LPS-induced NF-kappaB (unknown origin) activation transfected in mouse RAW264.7 cells preincubated for 2 hrs followed by LPS challenge measured after 4 hrs by luciferase reporter gene assay. It is filed as cell-based. In short, it runs like this:
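RAW264.7 cells were seeded at 2.5 × 10^5 per well and held at 37 °C for 24 h. They were then transiently transfected with pNF-κB-Luc plasmid (0.5 μg/well) using lipofectamine 2000. After 24 h, compounds were added for 2 h, then LPS (0.1 μg/mL) for a further 4 h. Read-out was Steady-Glo luciferase, with PDTC as the positive control, and IC50 was derived.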
For orientation: Reporter assays use an easily measured gene product as a stand-in for the process of interest.

Another assay deals with HL-60. In words: Cytotoxicity against human HL60 cells. It is filed as functional, cell-based. In short, it runs like this: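 Growth of human tumour cells measured by the MTT or SRB method, with adriamycin as the positive control.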
Another assay concerns A549. Description: Cytotoxicity against human A549 cells.

Structures can show the parent of a compound that is named as a salt. The source made the active and inactive calls. The calls are words filed in the database; no cut-off is given here.

Turning to `S=C(S)N1CCCC1` [PYRROLIDINE DITHIOCARBAMIC ACID, AMMONIUM SALT], the IC50 – broadly, the concentration at which inhibition is half-maximal – in assay [1] came to 3 µM. Consider `C/C(=C\CC[C@@H](C)C1=CC[C@@]2(C)OC3=C(C[C@@H]12)C(=O)[C@H](O)CC3)CO`, for which the result in the assay on HL-60 was inactive. Besides, in assay [1], the IC50 came to 50 µM. For the compound `COc1cccc2c1C(=O)c1c(O)c3c(c(O)c1C2=O)C[C@@](O)(C(=O)CO)C[C@@H]3O[C@H]1C[C@H](N)[C@H](O)[C@H](C)O1` [DOXORUBICIN], the results for the IC50 with HL-60 and with A549 were 0.09 µM and 0.35 µM, respectively.

For `C/C(=C\Cc1cc(C(=O)O)cc(O)c1O)CC/C=C(\C)CC[C@@H](O)C(C)(C)O` [(+)-MONOCYCLOALTERNARENE B], in the assay on HL-60, the result was inactive. In assay [1], this compound came in with an IC50 of 47 µM. The like results for `CO[C@@H]1C[C@H](O)C(O)=C(C/C=C(\C)CC/C=C(\C)CC/C=C(\C)C(=O)O)C1=O` were, in that order, “inactive” and 58 µM. In the case of `CO[C@@H]1C[C@H](O)C2=C(C[C@H]3[C@H](C(C)(O)CCC=C(C)C)CC[C@@]3(C)O2)C1=O` (stereo partly drawn) [TRICYCLOALTERNARENE B], in the assay with HL-60, the outcome was inactive. The compound further showed an IC50 in assay [1] of 76 µM. The like results for `C/C(=C\CC[C@]1(C)OC2=C(C[C@@H]1O)C(=O)[C@H](O)CC2)CC/C=C(\C)C(=O)O` were, in that order, “inactive” and greater than 100 µM.

`C/C(C=O)=C\CC[C@@H](C)C1=CC[C@@]2(C)OC3=C(C[C@@H]12)C(=O)[C@H](O)CC3`: in the assay with HL-60, the result was inactive. The IC50 in assay [1] was determined as 39 µM. The like results for `CC(C)=CCC[C@](C)(O)[C@H](O)CC[C@](C)(O)[C@@H]1CC2=C(CC[C@@H](O)C2=O)O1` were, in that order, “inactive” and 62 µM. For `CO[C@@H]1C[C@H](O)C(O)=C(C/C=C(\C)CC/C=C(\C)CCCC(C)C(=O)O)C1=O` (stereo partly drawn), the result in the assay on HL-60 was inactive. In assay [1], this compound registered an IC50 of 42 µM.

Turning to `C/C(=C\CC[C@]1(C)OC2=C(C[C@@H]1O)C(=O)CC[C@H]2O)CC/C=C(\C)C(=O)O`, in the assay with HL-60, the outcome was inactive. For the same compound, in assay [1], the IC50 is greater than 100 µM.

For `C/C(=C\CC[C@](C)(O)[C@@H]1CC2=C(CC[C@@H](O)C2=O)O1)CC[C@@H](O)C(C)(C)O`, in the assay with HL-60, the outcome was inactive. In assay [1], the IC50 was 70 µM. The matching figures for `C/C(=C\CC[C@](C)(O)[C@@H]1CC2=C(CC[C@@H](O)C2=O)O1)CC/C=C(\C)C(=O)O`: “inactive” and 85 µM.

Turning to `CC(C)=CCC[C@H](C)[C@@H]1CC[C@](C)(O)[C@]12CC1=C(O2)[C@H](O)CCC1=O` [TRICYCLOALTERNARENE A], the outcome with HL-60 was inactive. Half-maximal inhibition in assay [1] (IC50) was put at 52 µM. The like results for `CC(C)=CCCC(C)(O)[C@@H]1CC[C@@]2(C)OC3=C(C[C@@H]12)C(=O)CC[C@H]3O` (stereo partly drawn) [TRICYCLOALTERNARENE C] were, in that order, “inactive” and 75 µM. The like results for `COc1ccc(O)c(C/C=C(\C)CC/C=C(\C)CC[C@@H](O)C(C)(C)O)c1O` [(+)-MONOCYCLOALTERNARENE A] were, in that order, “inactive” and 45 µM. The like results for `C/C(=C\CC[C@](C)(O)[C@@H]1CC2=C(O1)[C@H](O)CCC2=O)CC/C=C(\C)C(=O)O` were, in that order, “inactive” and 67 µM.
